Fewer inactive variants are shown than the library holds.
B1: tRNA (parent)
chain: GUUCCGUUGGCGUAAUGGUAACGCGUCUCCCUCCUAAGGAGAAGACUGCGGGUUCGAGUCCCGUACGGAACG

Variants of: B1
Experiment: yeast fitness relative to wild type (ratio to wild type); higher = fitter; tRNA-Arg(CCU), competitive growth, 37 C, YPD
In short: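 A pool of Saccharomyces cerevisiae strains, each with a tRNA-Arg(CCU) gene variant at the native genomic locus, was competed in YPD at 37°C for 24 hours across six parallel replicates. The variants had been chemically synthesised at a 3% per-site mutation rate over 69 sites, and gene amplicons before and after competition were read by 100-nucleotide paired-end sequencing. Darwinian fitness relative to wild type rested on changes in genotype frequencies. Genotypes required ≥ 100 starting reads, and estimates < 0.5 were set to 0.5.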

Variant | yeast fitness
U8C C46U | 1.03
U8C C46U C49G | 0.701
U8C C46U G52A | ≤ 0.5
U8C C49A G68C | ≤ 0.5
U8C C49G A57G | 0.531
U8C C49U C61A | ≤ 0.5
U8C C55A | 0.739
U8C C55U G63A | 0.552
U8C C60A | 0.737
U8C C61A A65U | ≤ 0.5
U8C C61G | 0.678
U8C C66A | 0.687
U8C C66G | 0.75
U8C C66U | 0.892
U8C G9A A20C G68C | 0.527
U8C G9A A42G | 0.514
U8C G9A C22U C30A C49A C55A C62U C66U | ≤ 0.5
U8C G9A U13G C62U | ≤ 0.5
U8C G9C A37U G38A G39A | ≤ 0.5
U8C G9C C49U | ≤ 0.5
U8C G9C C49U G68U | ≤ 0.5
U8C G10A A40G | 0.551
U8C G10A U35A | ≤ 0.5
U8C G10C A15C A43C | ≤ 0.5

Variant | yeast fitness
U8C G10C A42G A43G C55U | 0.724
U8C G10C C46U C66U | ≤ 0.5
U8C G12A | 0.714
U8C G12A A45U G48A | ≤ 0.5
U8C G12A C29G U47C | ≤ 0.5
U8C G12A C29U U35G C62U | ≤ 0.5
U8C G12A C31G A40C A45C G48C | ≤ 0.5
U8C G12A G18A A45C | ≤ 0.5
U8C G12A G63A | ≤ 0.5
U8C G12A U19C C34G C66U A69U | ≤ 0.5
U8C G12C U32G A42U | ≤ 0.5
U8C G17A | 0.711
U8C G17A A70U | ≤ 0.5
U8C G17A G41C U64A A65C | ≤ 0.5
U8C G17C G58C | ≤ 0.5
U8C G18A | 0.686
U8C G18A A45U G67C | 0.552
U8C G18C A20U C49G | ≤ 0.5
U8C G18C A21C C61U C66U | ≤ 0.5
U8C G18C A21C U47A G48C U54G A65C | ≤ 0.5
U8C G18C C27A C33U A65C A69C | ≤ 0.5
U8C G18C G50A C60U | 0.546
U8C G23A A65C | 0.571
U8C G23A C30U C55A | ≤ 0.5

Variant | yeast fitness
U8C G23A C34A A42U C46A A57C | ≤ 0.5
U8C G23A G44C A45U C49A | ≤ 0.5
U8C G23C | 0.642
U8C G23C C27G G50A C66G A69G | 0.836
U8C G23U A42G C60A | ≤ 0.5
U8C G25A A36C A70G | 0.624
U8C G25A A37C G68U | ≤ 0.5
U8C G25C C33A | ≤ 0.5
U8C G25C G38A G58A C60U C62U | ≤ 0.5
U8C G38A G52A | ≤ 0.5
U8C G38C C49U C62U A69U | 0.568
U8C G38C U64A C66U | ≤ 0.5
U8C G39C U47C C60A C61G A69U | ≤ 0.5
U8C G41C A69U | 0.637
U8C G44A | 1.01
U8C G44A C55U | ≤ 0.5
U8C G44A U53C C55U A70U | ≤ 0.5
U8C G44C C60G | 0.53
U8C G48A | 0.899
U8C G48C G52A C66A | ≤ 0.5
U8C G48C G63C A70C | ≤ 0.5
U8C G50A | 0.773
U8C G50A A69U | 0.804
U8C G51A | 0.817

Variant | yeast fitness
U8C G51A C62A | ≤ 0.5
U8C G51C G58C | ≤ 0.5
U8C G52A | 0.765
U8C G67A | 0.85
U8C G67C | 0.953
U8C U13A A65G | 0.716
U8C U13A C22A A42U | ≤ 0.5
U8C U13A C22G C24G A36U A40C G51C | ≤ 0.5
U8C U13A C24U C29G C33A U47A C55U A65C A69G | ≤ 0.5
U8C U13A C29A C31G | ≤ 0.5
U8C U13A U32C A69U | 0.677
U8C U13C A36U G38A A65C | ≤ 0.5
U8C U13C U47C A65G | ≤ 0.5
U8C U13G C22U | 0.529
U8C U16A A21U C24G G48C | ≤ 0.5
U8C U16A C27U C55G | 0.691
U8C U16C | 0.861
U8C U16C A21C C49A G58A C66U G68A | ≤ 0.5
U8C U16C A65G | 0.707
U8C U16C A69C | 0.709
U8C U16C C24U U28C U47A C55U | ≤ 0.5
U8C U16C C61G A69C | ≤ 0.5
U8C U19A A40C G44C G48C U53G | ≤ 0.5
U8C U19A A40U | 0.581

Variant | yeast fitness
U8C U19A A57C U64A | ≤ 0.5
U8C U19A C31A G41C A45G G50C C62U | ≤ 0.5
U8C U19G A45C | ≤ 0.5
U8C U19G C22U C31U A40U G67A | 0.53
U8C U26A | 0.884
U8C U26C A37U A57G | ≤ 0.5
U8C U26G A42C | 0.703
U8C U28A | 0.901
U8C U28A A37G G41C | ≤ 0.5
U8C U28C C30G C31G A65C | ≤ 0.5
U8C U28G C30G A40C A42U | 0.54
U8C U28G C46G C49U A69C | ≤ 0.5
U8C U32C C46G G67C | ≤ 0.5
U8C U32C G44A G56A | ≤ 0.5
U8C U32G C49G | ≤ 0.5
U8C U47C A69C | 0.714
U8C U54G U64A | 0.543
U8G | 0.711
U8G A14C G17C C61G | ≤ 0.5
U8G A14G A21G C27A U35A C62A A65C | ≤ 0.5
U8G A14U A15U A20C C60U A69C | ≤ 0.5
U8G A14U U16C A40U G48C | ≤ 0.5
U8G A15C | 0.598
U8G A15G C24U C29G A45C C60A | 0.551

Variant | yeast fitness
U8G A15U A20C A69C | ≤ 0.5
U8G A20G C60G C61A | ≤ 0.5
U8G A20G G58U A65G G67A | ≤ 0.5
U8G A20G U47G A57G | 0.654
U8G A20U A36C A65G | ≤ 0.5
U8G A21C A43U U59A G63A | ≤ 0.5
U8G A21C G50A G56A | ≤ 0.5
U8G A21C G56C | 0.766
U8G A21G C27A U35A C62A A65C | 0.568
U8G A21G C29U U32C | ≤ 0.5
U8G A21G G23A U64C | ≤ 0.5
U8G A21U C27G A65C | ≤ 0.5
U8G A21U C62U | ≤ 0.5
U8G A21U G56A | ≤ 0.5
U8G A37C G52C G58C | ≤ 0.5
U8G A37C G68A | ≤ 0.5
U8G A37U C66U | ≤ 0.5
U8G A37U G52A A57C C60A | ≤ 0.5
U8G A40U G52A A69U | ≤ 0.5
U8G A43C C61U | ≤ 0.5
U8G A43C G51A | ≤ 0.5
U8G A45C | 0.537
U8G A45G | 0.632
U8G A45U G50A A69C | ≤ 0.5

Variant | yeast fitness
U8G A70U | 0.59
U8G C11A C24A C29A C34U C61G A65C | ≤ 0.5
U8G C11G U32A | 0.642
U8G C11U | 0.646
U8G C11U U16C A42U | 0.749
U8G C22G G48A C60A U64C A69C | 0.561
U8G C22U C62A | 0.559
U8G C22U U28C C62A | ≤ 0.5
U8G C24A C30G A40G | 0.559
U8G C24A C30G A40G U47G C55U | 0.512
U8G C24A C30G A40G U47G C55U C66U A70C | ≤ 0.5
U8G C24G C33G A36U C49G C62G C66G A69C | 0.602
U8G C24G C55A A65U | ≤ 0.5
U8G C24G G41A | 0.553
U8G C24G G41A A69U | ≤ 0.5
U8G C24G U59A C60A | ≤ 0.5
U8G C24U | 0.626
U8G C27A C61A | ≤ 0.5
U8G C27A C61A G67A | ≤ 0.5
U8G C27U C30A A43C | ≤ 0.5
U8G C29A A37U C49A | ≤ 0.5
U8G C29G | 0.55
U8G C29U G50C U59A | ≤ 0.5
